Bioassay records: PubChem, several laboratories
FXN GAA850 act – FXN promoter activators, primary screen, cell-based, luciferase luminescence, HEK293 lucGAA850; hit rate 0.56% among 360,000; activation, % at 6 µM; HEK293 lucGAA850 FXN promoter luciferase reporter, 24 h; percent of 10 µM SAHA response;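 active means activation above the average of all compounds screened plus 3 SD, cutoff fixed separately per campaign, cut at about 7.5% in these data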;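 further: 0% = DMSO wells and 100% = 10 µM SAHA wells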
Myeloid diff 2 – induction of myeloid progenitor differentiation, primary screen, cell-based, flow cytometry, MLPCN library; hit rate 1% among 360,000; ER-HoxA9 myeloid progenitors, lysozyme-GFP differentiation; calls only at 10 µM; AID 624256, 2012;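 active means normalized GFP-positive differentiation at or above the plate's own cutoff, the solvent-only control mean plus 3 SD; inconclusive means no clear call, values can overlap the other calls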;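 further: cells exposed to compound for four days before flow analysis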
NR2E3 ag-1 – inhibitors of NR2E3-RetCOR corepressor binding, primary screen, NR2E3 agonist project, biochemical, TR-FRET, GST-NR2E3, biotin-RetCOR | Photoreceptor-specific nuclear receptor (Homo sapiens), Q9Y5X4 | 1536-well | inhibition of corepressor binding, % at 4.78 µM | hit rate 0.12% among 320,000;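 active means percent inhibition above the cutoff of mean plus 3 SD of all tested compounds, set per screening campaign, cut at about 20% in these data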;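 further: 0% = DMSO wells and 100% = biotin wells as full block of FRET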
Target sequence (Q9Y5X4 whole entry, looked up): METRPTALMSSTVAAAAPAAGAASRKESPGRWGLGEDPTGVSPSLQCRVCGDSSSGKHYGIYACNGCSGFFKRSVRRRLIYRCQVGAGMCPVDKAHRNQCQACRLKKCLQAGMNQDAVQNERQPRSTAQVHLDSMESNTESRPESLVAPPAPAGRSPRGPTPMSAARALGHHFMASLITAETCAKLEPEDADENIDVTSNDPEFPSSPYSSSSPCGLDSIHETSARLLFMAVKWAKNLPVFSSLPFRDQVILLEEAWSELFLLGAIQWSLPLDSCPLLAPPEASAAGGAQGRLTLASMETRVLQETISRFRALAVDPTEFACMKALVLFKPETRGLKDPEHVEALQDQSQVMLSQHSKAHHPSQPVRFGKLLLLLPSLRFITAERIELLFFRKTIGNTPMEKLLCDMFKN
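Test system: GST-NR2E3 and biotin-RetCOR proteins | Quantity: 1.35 nM GST-tagged NR2E3 final | Medium: Tris pH 7.5 | Also added: 7 nM biotin-RetCOR | Dosing: Compound at 4.8 µM, single dose | Timing: 5 h at 4 °C | Detection: Time-resolved FRET | Read-out basis: Percent inhibition | Benchmarks: Biotin wells as high control, 0.6% DMSO wells as low control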
NR2E3 ag-2 – NR2E3 agonists in two-hybrid cells, primary screen, cell-based, luminescence, CHO-S, Gal4-NCOR/VP16-NR2E3; hit rate 0.35% among 360,000; inhibition of corepressor binding, % at 3.98 µM; luciferase; AID 602229, 2012; Photoreceptor-specific nuclear receptor (Homo sapiens), Q9Y5X4;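 active means inhibition above the mean of all tested compounds plus 3 SD, cut at about 70% in these data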;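 further: 0% = DMSO with NR2E3 transfected cells and 100% = cells lacking NR2E3 construct; higher means lower luciferase signal from less NR2E3 corepressor binding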
T cell HTS – modulators of CD8 T cell-vesicle binding, primary screen, mouse 2C CD8+ T cells, flow cytometry; 2C CD8+ T cell-vesicle binding; active compounds read low; response (vesicle binding), % at 7 µM; hit rate 0.068% among 330,000;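 active means response, share of CD8 T cells binding vesicles, and their 90th percentile fluorescence all below set limits, cut at about 80% in these data, passing the limit was not always enough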;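 further: values below 100% mean blocked vesicle binding to the CD8+ T cells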
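Test system: purified 2C TCR transgenic mouse naive CD8+ T cells. Probe or stimulus: QL9-peptide-loaded Drosophila micro-vesicles bearing Ld, ICAM-1 and B7-1. Incubation: binding step 1.5 h, 37 °C, antibody labelling 20 min, ice. Measured by: flow cytometry of vesicle-bound cells.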
The depositor's hits bear a star; i = inactive; ? = inconclusive; . = no result shown; + = active, no number. Rows were chosen to be rich in hits. Some 2% of all compounds tested hit in one or more screens of this group.

SMILES | FXN GAA850 act | Myeloid diff 2 | NR2E3 ag-1 | NR2E3 ag-2 | T cell HTS
CCc1ccc(CNC(=O)C2CCCN(S(=O)(=O)N3CC(C)CC(C)C3)C2)cc1 (stereo not given) | -1.1 | + | 4.6 | -0.7 | 319.0
COc1cc(/C=C/C(=O)O)cc(OC)c1O | -0.3 | + | -0.3 | -8.3 | i
COc1ccc(N2CCCC2)c(NC(=O)c2ccc([N+](=O)[O-])o2)c1 | 1.8 | ? | -2.6 | -8.1 | 403.5
CC(=O)N1CCN(CC(=O)Nc2ccc(C)c(S(=O)(=O)N(C)C)c2)CC1 | -0.9 | i | -0.8 | 7.4 | 267.8
Cc1cc(C)n(C(=O)c2sc3cc(F)ccc3c2Cl)n1 | . | . | 2.6 | . | 0.0*
C[C@H]1CN([C@@H](C)CO)C(=O)CCCn2cc(nn2)CO[C@@H]1CN(C)C(=O)Nc1ccc2c(c1)OCCO2 | -1.9 | i | . | 19.8 | .
CCN(C(=O)C1CCN(S(=O)(=O)c2ccc3c(c2)oc(=O)n3C)CC1)c1cccc(C)c1 | 0.0 | + | 1.9 | -3.2 | 661.8
COC(=O)c1c(N)n(-c2ccc(NC(C)=O)cc2)c2nc3ccccc3nc12 | -3.3 | + | 3.8 | -17.2 | 132.5
O=[N+]([O-])c1cc([N+](=O)[O-])c(Oc2ccc(Cl)c3cccnc23)cc1NN1CCCCC1 | -1.3 | + | 0.0 | 5.2 | 155.2
O=C(Cn1c2ccccc2c2nc3n(c(=O)c21)CCS3)Nc1ccccc1C(F)(F)F | -1.9 | i | -4.0 | -11.8 | 99.6
CC(C)CCNC(=O)CN(C(=O)Cn1nnc(-c2ccccc2F)n1)c1cccc2c1CCCC2 | -3.5 | i | -1.6 | -8.5 | 262.0
O=C(COc1cccnc1[N+](=O)[O-])N1N=C(c2ccc(Cl)cc2)CC1c1ccco1 (stereo not given) | 0.6 | + | -0.1 | -3.9 | 248.5
CCOc1ccc(N(C)c2ccc(/C=C3/SC(=S)NC3=O)cc2)cc1 | 1.4 | i | 4.9 | -12.6 | 535.8
COc1ccccc1[C@H]1C(c2cccc(C)c2)=NN(c2ccccc2)[C@@H]1CO | -0.6 | + | . | -14.2 | .
COc1ccc(N2CCN(Cc3nc4c(c(=O)[nH]c(=O)n4C)n3CCCc3ccccc3)CC2)cc1 | -3.0 | i | 5.4 | 0.9 | 586.3
Cc1ccc(C)c(OC(=O)c2cncc(Br)c2)c1 | 1.2 | i | 3.4 | -4.5 | 0.0*
COc1cccc(-c2nn(C)c3sc(C(=O)N4CCOCC4)cc23)c1 | -0.8 | i | 4.1 | -0.9 | 472.3
COc1cc2nc(/C=C/c3ccc(N(C)C)cc3)sc2cc1SC | -0.1 | + | 0.6 | -65.5 | 458.4
NS(=O)(=O)c1ccc(CCNC(=O)C2CCCN2C(=O)c2cccs2)cc1 (stereo not given) | -0.1 | i | . | 3.6 | .
CCN1/C(=C/C=C2/SC(=Nc3cccc4ncccc34)N(C)C2=O)Sc2ccccc21 | 0.2 | + | . | -16.1 | .
O=c1cc(C(F)(F)F)[nH]c2c(C(F)(F)F)cccc12 | 0.9 | i | 3.8 | 100.5* | 204.4
Cc1ccc(N(C(=O)CNC(=O)c2ccco2)C(C(=O)NC2CCCC2)c2cccnc2)c(C)c1 (stereo not given) | -0.4 | + | 3.1 | 4.9 | 311.2
COc1ccc(NC(=O)c2cc(-c3cc(Cl)ccc3C)n[nH]2)cn1 | 2.4 | i | . | 5.3 | .
Cc1cccn2c(=O)c3cc(C(N)=S)c(=N)n(CCCOC(C)C)c3nc12 | 3.9 | + | 2.6 | -7.6 | 279.5
Cc1cccc(C)c1NC(=O)C(c1ccncc1)N1CCN(CCN(C)C)CC1 (stereo not given) | . | i | . | . | .
SMILES | FXN GAA850 act | Myeloid diff 2 | NR2E3 ag-1 | NR2E3 ag-2 | T cell HTS
CCn1c(-c2ccccc2)c(C(=O)CCl)c2ccccc21 | -1.0 | i | -4.6 | 20.1 | 301.6
C/C(=N\NS(=O)(=O)c1ccccc1)c1ccccc1 | 0.3 | i | 6.3 | 3.7 | 187.0
CC(C)C(=O)N1CCC2(CC1)Oc1ccc(Cl)cc1C(=O)C21CC(c2cccnc2)=NO1 (stereo not given) | 0.1 | i | 0.5 | -4.7 | 0.0*
COc1ccc(-c2cn3cc(C)ccc3n2)cc1OC | 3.2 | i | 0.5 | -132.3 | 268.3
CSc1ccccc1C(=O)NC1CCCCC1 | -0.2 | i | 0.8 | -24.0 | i
CCC(=O)Nc1ccc(Cl)c(NC(=O)c2cccnc2)c1 | -0.4 | i | 5.0 | -10.2 | 622.0
CC1=C(C(=O)N(C)C)CC(CC(=O)NCCCN(C)C)C(=O)N1Cc1ccc(C(C)(C)C)cc1 (stereo not given) | 0.0 | i | . | -8.9 | .
COc1ccc(CCNc2nc(-c3ccc(F)cc3)c(CC(=O)O)s2)cc1OC | 0.8 | + | -3.4 | -10.2 | 219.1
Cc1cc(C)n2c(SCC(=O)NCc3ccco3)nnc2n1 | 1.5 | i | 2.3 | -8.3 | 767.2
CC(NC(=O)/C(C#N)=C1\N=C(NC(=O)c2cccs2)c2ccccc21)c1ccccc1 (stereo not given) | 1.1 | + | -3.9 | -0.9 | 271.4
COc1ccc(CCn2ccc(O)c(Cc3ccc(Cl)cc3)c2=O)cc1OC | -1.5 | + | -4.9 | 10.0 | 224.5
COc1ccc(CN2C(=O)C(CC(=O)NCc3cccs3)CC(C(=O)N(C)C)=C2C)cc1 (stereo not given) | 0.2 | i | . | -29.8 | .
CCCC(=O)Nc1ccc(Cl)c(NC(=O)c2cccnc2)c1 | -0.7 | i | -2.4 | -9.6 | 0.0*
COc1ccccc1N(Cc1ccccc1)S(=O)(=O)c1cccc(C(=O)Nc2ccccn2)c1 | -4.6 | i | -2.2 | -19.4 | 390.3
O=C(c1ccc(N2CN(C(=O)c3ccco3)c3nc4ccccc4nc32)cc1)N1CCOCC1 | -2.9 | + | 5.6 | -3.2 | 354.8
CN1C[C@@H]2[C@@H]3C(=O)N(C)C(=O)[C@@H]3[C@](Cc3ccccc3)(C1=O)N2C(=O)c1ccccc1 | 0.2 | + | . | 5.7 | .
COc1ccc(CCn2c(C)c(C(C)=O)c3cc(OC(=O)c4ccco4)ccc32)cc1OC | -1.6 | i | 0.6 | 9.8 | 235.5
Cc1cc(C)c2nc3nc(C)c(C)cc3c(N)c2c1 | -3.0 | + | . | -38.6 | .
Cc1ccc(-c2ccc(CN3C(CC(C)C)C(=O)N(Cc4cn(CC5CCCCC5)nn4)CCS3(=O)=O)cc2)cc1 (stereo not given) | -0.2 | i | . | -25.1 | .
COc1ccccc1C(=O)Nc1ccc2c(c1)nc1n2CCN(C2CCCCC2)C1 | 0.9 | + | 3.2 | -2.8 | 405.5
CCCc1c(Cc2cccc(F)c2)ncn1Cc1cccc(-c2ccccc2)c1 | . | + | . | . | .
CC1=NN(c2ccccc2)C(c2ccco2)C1 (stereo not given) | 0.2 | i | . | -4.1 | .
